This is an account of results in ChEMBL document CHEMBL1149792, “Synthesis and adenosine receptor binding studies of some novel triazolothienopyrimidines” (Eur J Med Chem, 2008).

Test [1] concerns the target T1, Adenosine receptor A1 (Rattus norvegicus) (UniProt P25099).
T1 sequence (whole entry): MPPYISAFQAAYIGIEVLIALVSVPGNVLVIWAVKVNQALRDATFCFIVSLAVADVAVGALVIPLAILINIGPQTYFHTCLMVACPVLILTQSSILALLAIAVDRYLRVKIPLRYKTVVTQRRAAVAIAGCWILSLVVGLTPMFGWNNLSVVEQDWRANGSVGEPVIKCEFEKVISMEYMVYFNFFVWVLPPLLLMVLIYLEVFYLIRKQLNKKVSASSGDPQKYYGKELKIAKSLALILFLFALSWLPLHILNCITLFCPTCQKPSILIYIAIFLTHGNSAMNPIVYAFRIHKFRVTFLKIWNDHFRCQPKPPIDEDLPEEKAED
In words: Inhibition of rat adenosine A1 receptor at 1 uM. A digest of the protocol:
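Single-concentration screen measured as percent inhibition of [3H]CCPA (0.5 nM) binding to rat cortical membranes, run at room temperature for 90 min with 2.5% DMSO final. Nonspecific binding was defined with 2-chloroadenosine. Separation was by GF/B filtration, with scintillation counting of bound radioactivity.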

The target of the next test is T2, Adenosine receptor A1 (Rattus norvegicus, UniProt P25099).
T2 sequence (P25099 whole entry): T1 sequence (whole entry)
In words: Displacement of [3H]CCPA from rat adenosine A1 receptor. A digest of the protocol: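 Rat brain cortical membranes (from frozen rat brains) were incubated with [3H]CCPA at 0.5 nM at room temperature for 90 min. Compounds were added from DMSO stocks, giving 2.5% DMSO final. 2-Chloroadenosine defined nonspecific binding. Bound radioactivity was separated by GF/B filtration and counted by scintillation. Compounds giving over 20% inhibition in the single-concentration screen were tested at six concentrations to derive Ki.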
Background: Displacement assays read how much labelled ligand stays bound in the presence of the test substance.

On to `Cc1nc2sc3c(c2c2n[nH]c(=S)n12)CCCC3`, for which the inhibition – broadly, the change of the read-out against control, counted positive when it falls – in test [1] came out at 26%. Also, at Adenosine receptor A1, the affinity corresponds to a Ki of 4.4 µM.
`S=c1[nH]nc2c3c4c(sc3nc(-c3ccncc3)n12)CCCC4` returned an inhibition in test [1] of 0%.
The same measure, in the same setting: the figure for `S=c1[nH]nc2c3c4c(sc3nc(-c3ccccc3)n12)CCCC4` is 0%.
Compound `CCc1nc2sc(C)c(C)c2c2n[nH]c(=S)n12` had an inhibition in test [1] of 21%. In addition, at Adenosine receptor A1, the affinity corresponds to a Ki of 2.1 µM.
In test [1], `CCCc1nc2sc(C)c(C)c2c2n[nH]c(=S)n12` displayed an inhibition of 13%.
Take `Cc1sc2nc(C)n3c(=S)[nH]nc3c2c1C`: the inhibition in test [1] was determined as 4%.
Same read-out and setting: the figure for `CCCc1nc2sc3c(c2c2n[nH]c(=S)n12)CCCC3` is 0%; for `O=C(c1ccccc1)c1nc2sc3c(c2c2n[nH]c(=S)n12)CCCC3` it is 0%.
Compound `CCc1nc2sc3c(c2c2n[nH]c(=S)n12)CCCC3` showed an inhibition in test [1] of 56%. Besides, the inhibitory constant (Ki) (in general, a measure of affinity in units of concentration, obtained from inhibition or displacement) at Adenosine receptor A1 came out at 1.17 µM.
For `Cc1sc2nc(C(=O)c3ccccc3)n3c(=S)[nH]nc3c2c1C`, the inhibition in test [1] came to 0%.
On the same count and under the same terms, the figure for `Cc1sc2nc(-c3ccccc3)n3c(=S)[nH]nc3c2c1C` is 0%.
